Laboratory results published in ChEMBL document CHEMBL1142314, “alpha- and beta-substituted phosphonate analogs of LPA as autotaxin inhibitors” (Bioorg Med Chem, 2008).

What was measured:
Autotaxin (Homo sapiens) [1] = molecular target: Autotaxin (Homo sapiens) (UniProt Q13822); experiment: Inhibition of autotaxin assessed as residual enzyme activity at 1 uM relative to control
Outline: (§1)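 ATX activity measured with the compound present at 1 μM, 10 μM or 100 μM. Activity without compound served as the standard (100%), and results are reported as percent residual ATX activity.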

Autotaxin (Homo sapiens) [2] = molecular target: Autotaxin (Homo sapiens) (UniProt Q13822); experiment: Inhibition of autotaxin assessed as residual enzyme activity at 10 uM relative to control; outline: as §1
Autotaxin (Homo sapiens) [3] = molecular target: Autotaxin (Homo sapiens) (UniProt Q13822); experiment: Inhibition of autotaxin assessed as residual enzyme activity at 100 uM relative to control; outline: as §1

Structure (SMILES) | Activity (Autotaxin (Homo sapiens) [1]) | Activity (Autotaxin (Homo sapiens) [2]) | Activity (Autotaxin (Homo sapiens) [3])
CCCCCCCCCCCCCCCC(=O)N1CCCC1C(O)CP(=O)(O)O (stereo not given) | 83% | 43% | 16%
CCCCCCCCCCCCCCCC(=O)N[C@@H](CC(C)C)C(=O)CP(=O)(O)O | 89% | 48% | 25%
CCCCCCCCCCCCCCCC(=O)N[C@@H](Cc1cn(Cc2ccccc2)c2ccccc12)C(O)CP(=O)(O)O (mixture of isomers) | 80% | 35% | 28%
CCCCCCCCCCCCCCCC(=O)N[C@@H](C)C(O)CP(=O)(O)O (mixture of isomers) | 50% | 14% | 25%
CCCCCCCCCCCCCCCC(=O)N[C@@H](Cc1c[nH]c2ccccc12)C(=O)CP(=O)(O)O | 91% | 70% | 28%
CCCCCCCCCCCCCCCC(=O)N[C@@H](C)C(=O)CP(=O)(O)O | 60% | 67% | 72%
CCCCCCCCCCCCCCCC(=O)N[C@@H](Cc1c[nH]c2ccccc12)C(O)CP(=O)(O)O (stereo in doubt; 42) | 93% | 75% | 26%
CCCCCCCCCCCCCCCC(=O)N[C@@H](Cc1ccccc1)C(O)CP(=O)(O)O (stereo in doubt; 37) | 92% | 99% | 67%
CCCCCCCCCCCCCCCC(=O)N[C@@H](Cc1ccccc1)C(O)CP(=O)(O)O (single isomer, unassigned; diastereomer a) | 88% | 70% | 70%
CCCCCCCCCCCCCCCC(=O)N[C@@H](Cc1ccc(OCc2ncc(C)c(OC)c2C)cc1)CC(F)P(=O)(O)O (mixture of isomers) | 74% | 68% | 25%
CCCCCCCCCCCCCCCC(=O)N[C@@H](C(C)C)C(O)CP(=O)(O)O (single isomer, unassigned; diastereomer a) | 115% | 57% | 13%

The remaining lines, values ahead:

Activity (Autotaxin (Homo sapiens) [1]) | Activity (Autotaxin (Homo sapiens) [2]) | Activity (Autotaxin (Homo sapiens) [3]) | Structure (SMILES)
78% | 46% | 61% | CCCCCCCCCCCCCCCC(=O)N[C@@H](COCc1ccccc1)C(O)CP(=O)(O)O (single isomer, unassigned; diastereomer b)
72% | 78% | 23% | CCCCCCCCCCCCCCCC(=O)N[C@@H](C(C)C)C(O)CP(=O)(O)O (stereo in doubt; 32)
64% | 28% | 13% | CCCCCCCCCCCCCCCC(=O)N[C@@H](Cc1cn(Cc2ncc(C)c(OC)c2C)c2ccccc12)C(O)CP(=O)(O)O (mixture of isomers)
88% | 51% | 25% | CCCCCCCCCCCCCCCC(=O)N[C@@H](Cc1c[nH]c2ccccc12)C(O)CP(=O)(O)O (single isomer, unassigned; diastereomer a)
93% | 64% | 52% | CCCCCCCCCCCCCCCC(=O)N[C@@H](CC(C)C)C(O)CP(=O)(O)O (single isomer, unassigned; diastereomer b)
68% | 53% | 23% | CCCCCCCCCCCCCCCC(=O)N[C@@H](CC(C)C)C(O)CP(=O)(O)O (single isomer, unassigned; diastereomer a)
88% | 88% | 56% | CCCCCCCCCCCCCCCC(=O)NCC(O)CP(=O)(O)O (stereo not given)
73% | 68% | 87% | CCCCCCCCCCCCCCCC(=O)N[C@@H](Cc1ccc(OCc2ncc(C)c(OC)c2C)cc1)C[C@H](O)P(=O)(O)O
109% | 77% | 24% | CCCCCCCCCCCCCCCC(=O)N[C@H](C(=O)CP(=O)(O)O)C(C)C
59% | 22% | 11% | CCCCCCCCCCCCCCCC(=O)N[C@@H](Cc1ccc(OCc2ncc(C)c(OC)c2C)cc1)C(F)CP(=O)(O)O (stereo not given in full)
83% | 41% | 19% | CCCCCCCCCCCCCCCC(=O)N[C@@H](COCc1ccccc1)C(O)CP(=O)(O)O (stereo in doubt; 45)
71% | 70% | 53% | CCCCCCCCCCCCCCCC(=O)N[C@@H](Cc1ccc(OCc2ncc(C)c(OC)c2C)cc1)C[C@@H](O)P(=O)(O)O
79% | 95% | 76% | CCCCCCCCCCCCCCCC(=O)NCC(=O)CP(=O)(O)O
49% | 18% | 9% | CCCCCCCCCCCCCCCC(=O)N1CCCC1C(=O)CP(=O)(O)O (stereo not given)
